# Test results published in the RNAGym collection of RNA variant scans (doi:10.1126/science.aae0568).
# Fewer inactive variants are shown than the library holds.
# B1: tRNA (parent)
# chain: GUUCCGUUGGCGUAAUGGUAACGCGUCUCCCUCCUAAGGAGAAGACUGCGGGUUCGAGUCCCGUACGGAACG
# Variants of: B1
# Assay: yeast fitness relative to wild type (ratio to wild type); higher = fitter; tRNA-Arg(CCU), competitive growth, 37 C, YPD
# Outline: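 Changes in genotype frequencies gave Darwinian fitness relative to wild type. Frequencies were read by 100-nucleotide paired-end sequencing of gene amplicons before and after pooled Saccharomyces cerevisiae strains, carrying tRNA-Arg(CCU) gene variants at the native locus, were competed in YPD at 37°C for 24 hours in six replicates. A genotype was kept only with ≥ 100 starting reads, and estimates < 0.5 were set to 0.5.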
row,Variant,yeast fitness
1,U3C C31G,0.86
2,U3C C31U,0.891
3,U3C A15U C34U A43G,0.545
4,U3C C62G,0.853
5,U3C A40G C46A,0.966
6,U3C A15G C30A,0.564
7,U3C C29G C30G A37C G39A,≤ 0.5
8,U3C A15C G17C C24A C31U U35C G68C,≤ 0.5
9,U3C C24A C55A,≤ 0.5
10,U3C C11U C46U,1.1
11,U3C C34A A37C G39A A45G C62U,0.534
12,U3C C29G G56A C62G C66G,≤ 0.5
13,U3C G12A A37C A45U G48C,0.591
14,U3C A15G G23A C60U G68C,≤ 0.5
15,U3C A20U U64A,0.594
16,U3C G9A U19C,0.816
17,U3C C55G G68C,≤ 0.5
18,U3C C27G C33G A42G A45G,≤ 0.5
19,U3C A43U A45G A69C,≤ 0.5
20,U3C A21G C46A G56A,≤ 0.5
21,U3C A40U G58A,1.02
22,U3C A65C,1
23,U3C A65U,0.997
24,U3C C24A C29U G67U,0.522

row,Variant,yeast fitness
1,U3C C27G,0.714
2,U3C C29U A36U C66U G67A,≤ 0.5
3,U3C G9A A15U C30A C34A A42G,≤ 0.5
4,U3C A21G,0.962
5,U3C C24U U26C G63A A65G,≤ 0.5
6,U3C C49G U59A,≤ 0.5
7,U3C C31U C61A,0.567
8,U3C G9C C11U C30G A43C,0.519
9,U3C G10C C27U,≤ 0.5
10,U3C G10C C11G C24G,≤ 0.5
11,U3C A20U C30U A37G A70C,0.708
12,U3C C30G A43C G48A,≤ 0.5
13,U3C C31U C62G,0.665
14,U3C A21G C33G C34G,≤ 0.5
15,U3C C27G C49G,≤ 0.5
16,U3C C34G A65G,0.757
17,U3C C24G C61U,0.528
18,U3C C5G A15C C27G A69U,≤ 0.5
19,U3C A37C A70U,0.683
20,U3C A37C A70G,0.555
21,U3C A20C C46U C60U C61U,0.759
22,U3C C11U G17A C49U,≤ 0.5
23,U3C C46U A65U,0.739
24,U3C A45C G48A U54C,0.751

row,Variant,yeast fitness
1,U3C C31U A40C,0.654
2,U3C A37C C62G,0.548
3,U3C C24U C62U,0.725
4,U3C A37C U64A,0.598
5,U3C C4U C55U,0.699
6,U3C C5G C34U,≤ 0.5
7,U3C C27U G56A C61A,≤ 0.5
8,U3C A45C,0.856
9,U3C A45U,0.999
10,U3C A21U G67C,≤ 0.5
11,U3C C11A C31A A42G G68C,≤ 0.5
12,U3C G12A A45U A69C,≤ 0.5
13,U3C G9A A65G,0.888
14,U3C A43C C61U,0.707
15,U3C A43C C61A,0.612
16,U3C C27U C30U U53A A69C,≤ 0.5
17,U3C A40C,0.935
18,U3C A40G,0.929
19,U3C A20G C29G C55U,≤ 0.5
20,U3C A20C G23C G56C,≤ 0.5
21,U3C C5U A37G A43C C62U,≤ 0.5
22,U3C G6A,0.866
23,U3C G6C,0.753
24,U3C C11U U53C,0.588

row,Variant,yeast fitness
1,U3C C31U G63A,0.771
2,U3C G9C C30G A43C,≤ 0.5
3,U3C C29U C60G,0.568
4,U3C C5G G17A A40C U59C,≤ 0.5
5,U3C C46A G48A C66U,0.629
6,U3C G10A U13C G58C,≤ 0.5
7,U3C C4U A43U G58A,≤ 0.5
8,U3C A21G C46G G50A,≤ 0.5
9,U3C C5G A14U A43G G67C,≤ 0.5
10,U3C A43U U53A,≤ 0.5
11,U3C A57C A65U,≤ 0.5
12,U3C C4U C5G U16C C24G A42C G58A,≤ 0.5
13,U3C A15C A43G C46G C66G A69G,≤ 0.5
14,U3C C49A G51C,0.694
15,U3C A20U C24U C30A,0.656
16,U3C C5U C22U A40U A43U,≤ 0.5
17,U3C C4U A57G,0.677
18,U3C G12A A20C G23C G56C A65C G68A,≤ 0.5
19,U3C C11U C31U,0.782
20,U3C C31U G48A,0.734
21,U3C A20G A57U,0.597
22,U3C C11G G41C,≤ 0.5
23,U3C C22G A69U,0.667
24,U3C G9A A14G C66U,≤ 0.5

row,Variant,yeast fitness
1,U3C C5G U19G C31A C46A G56A A57U,≤ 0.5
2,U3C C5A C11G A20U G25C U32A,≤ 0.5
3,U3C A15U C34U A43G C49U,≤ 0.5
4,U3C C5G G63C C66G,≤ 0.5
5,U3C A43U A45G G63A,≤ 0.5
6,U3C C4U A20C A21U C27G A42U G52A,≤ 0.5
7,U3C C60G G67C,≤ 0.5
8,U3C A45U G50A,0.849
9,U3C C11A C27G C33A C46A,0.541
10,U3C A20G C24U G38A G58C,≤ 0.5
11,U3C C4U A15G U26A U32A C60G G67A,≤ 0.5
12,U3C C5G C30G A36C,≤ 0.5
13,U3C C27A C31G,0.604
14,U3C G10C C30U U54A,≤ 0.5
15,U3C C31G G67U,≤ 0.5
16,U3C C5G G38A A65G C66G,≤ 0.5
17,U3C C5G C11G A45C,≤ 0.5
18,U3C G9A C34U A65U,≤ 0.5
19,U3C C31U G52C,0.591
20,U3C C22G C61U A65U,0.596
21,U3C C11U A14C A21U A36C G58C,0.562
22,U3C G12A A37C A45U G48C C66U G67C A70G,≤ 0.5
23,U3C A15G,1.03
24,U3C C22U,0.824

row,Variant,yeast fitness
1,U3C C22A,0.79
2,U3C C4G C22G C33U A36C A40U,≤ 0.5
3,U3C C30G C62A,≤ 0.5
4,U3C A15G C49G,0.556
5,U3C A43U,0.987
6,U3C A43G,0.999
7,U3C A20U C30A,0.568
8,U3C C5A U8A G25A A45G,≤ 0.5
9,U3C C27G C33U A43U,≤ 0.5
10,U3C C5U C33G C34U G38C U47A,≤ 0.5
11,U3C A20U G52C,≤ 0.5
12,U3C C31G A57G,0.589
13,U3C C30A A65G,0.702
14,U3C A37U G52A A57C C60A,≤ 0.5
15,U3C C34A G44A U54A,≤ 0.5
16,U3C C4U G10A C30U C49U,0.598
17,U3C G6A G18C A45U G68A,≤ 0.5
18,U3C C30U C33G,≤ 0.5
19,U3C G9A C30A G67U,≤ 0.5
20,U3C C24U A42C,0.663
21,U3C C46U A69U,0.789
22,U3C C11A C31A,0.556
23,U3C G9A G68A,0.843
24,U3C A40U G58A A69C,0.656

row,Variant,yeast fitness
1,U3C C49U,0.891
2,U3C A40G C46A U53C,0.663
3,U3C C22A C33A,≤ 0.5
4,U3C C4G U7C A21C G23C C55A U64A A65C,≤ 0.5
5,U3C A40C C61G,0.576
6,U3C C30G A43C G67C,≤ 0.5
7,U3C C24G,0.642
8,U3C C55A A65U,≤ 0.5
9,U3C A57G A70U,0.564
10,U3C G9A A57G A65U,≤ 0.5
11,U3C A37C G38A G52A G63A,≤ 0.5
12,U3C C5G C61U,≤ 0.5
13,U3C C24G C33G C66U,≤ 0.5
14,U3C A21G G38A G56A,≤ 0.5
15,U3C C34A G52A,≤ 0.5
16,U3C A21C A65C,≤ 0.5
17,U3C A20U,0.866
18,U3C C11A C27G C33A A43C C46A A70U,0.528
19,U3C A37C,0.82
20,U3C A40U C49A,0.577
21,U3C A15U C34U A43G U54C,≤ 0.5
22,U3C C11A A21G U28C U32G,≤ 0.5
23,U3C A20G U64A A65G,≤ 0.5
